# Only some compounds are listed: those with a hit (about 2.9% of all), similar ones and a draw of the others.
# SIAE primary: blocks human sialic acid acetylesterase | Q9HAT2 | SIAE FP-Rh probe binding, fluorescence polarization | inhibition, % at 9.66 µM | actives 0.69% (n = 370,000) | AID 1053197;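 active = inhibition above a cutoff: mean of compounds within the control limits plus 3 SD of those, cut at about 17% in these data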;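 note: 0% = plate median of compound wells and 100% = probe without SIAE protein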
# PRMT1 inh: inhibitors of human PRMT1; actives 1.3% (n = 370,000); recombinant PRMT1, activity-based probe fluorescence polarization; inhibition, % at 2.79 µM; Q99873;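 active = inhibition above about 21% made by adding two undisclosed values, limit read from the data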
# PAD4 inh: PAD4 (human) enzyme inhibition | AID 485272 | actives 0.41% (n = 330,000) | Q9UM07 | inhibition, % at 6.36 µM | recombinant PAD4, RCA probe fluorescence polarization;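 active = percent inhibition above a cutoff equal to the mean of all tested compounds plus 3 SD, cut at about 15% in these data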;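 note: 0% = PAD4 with RCA probe and DMSO and 100% = probe without PAD4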
# TCR CD3 inh: inhibitors of human TCR-CD3 interaction; TAMRA-labeled TCR probe fluorescence, biochemical; inhibition, % at 9.4 µM; actives 0.37% (n = 360,000);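 note: recombinant mutant TCR 2C K166C tagged with TAMRA read by polarization; 0% = receptor in buffer alone and 100% = receptor with positive control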
# mABHD4 FP: inhibitors of mouse ABHD4 | AID 720543 | inhibition, % at 8.92 µM | actives 0.54% (n = 370,000) | Q8VD66 | purified mABHD4, FP-Rh probe fluorescence polarization;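 active = inhibition exceeding the mean over every tested compound plus 3 SD, cut at about 30% in these data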;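 note: 0% = plate median of compound wells and 100% = S159A mutant with DMSO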
# Target sequence (Q8VD66 whole entry, looked up): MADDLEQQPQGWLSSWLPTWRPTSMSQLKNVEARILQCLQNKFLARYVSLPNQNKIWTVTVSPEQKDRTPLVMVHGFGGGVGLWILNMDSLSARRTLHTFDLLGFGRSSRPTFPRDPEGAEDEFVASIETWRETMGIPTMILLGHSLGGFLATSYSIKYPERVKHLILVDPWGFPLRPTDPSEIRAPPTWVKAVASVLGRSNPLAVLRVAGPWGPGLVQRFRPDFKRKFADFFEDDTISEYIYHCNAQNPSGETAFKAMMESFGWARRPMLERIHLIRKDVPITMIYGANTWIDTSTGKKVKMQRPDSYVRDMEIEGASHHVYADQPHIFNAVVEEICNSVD
#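 Material: mouse ABHD4 enzyme, wild type; Benchmarks: S159A mutant high control, sample median low control; Buffer or medium: HEPES pH 7.0, NaCl, Pluronic buffer; Signal: fluorescence polarization; Read-out: percent inhibition of probe binding, normalized to plate controls; Timing: pre-incubation 45 min, probe exposure 60 min, at 25 °C; Dosing: 8.92 µM, single dose.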
# HTRA1 inhibitor: inhibitors of human serine peptidase HTRA1 | actives 0.5% (n = 340,000) | recombinant HTRA1, FP-rhodamine activity-based probe, fluorescence polarization | Q92743 | inhibition, % at 5.96 µM; in the data active = inhibition above about 36%;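 note: 0% = enzyme with DMSO and 100% = wells lacking enzyme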
# HTRA1 conf: confirmation of human HTRA1 inhibitors | shares compounds with HTRA1 inhibitor | recombinant HTRA1, FP-rhodamine activity-based probe, fluorescence polarization | actives 66% (n = 1,600) | inhibition, % at 5.96 µM;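 active = mean inhibition over three repeats above a set limit taken from the earlier primary screen, cut at about 37% in these data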;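 note: 0% = HTRA1 with DMSO and 100% = wells lacking HTRA1; inhibitors block probe binding so polarization drops and inhibition rises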
# BSA TAMRA ctr: interferes with TAMRA-BSA probe, flagging TCR-CD3 hits; shares compounds with TCR CD3 inh; TAMRA-labeled BSA probe fluorescence counterscreen; inhibition, % at 9.4 µM; actives 10% (n = 1,200); AID 652035; in the data active = inhibition above about 23%;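 note: 0% = buffer low control and 100% = reference high control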
# TCR-CD3 conf: TCR-CD3 interaction inhibition, confirmation. shares compounds with TCR CD3 inh. TAMRA-labeled TCR probe fluorescence binding assay. inhibition, % at 9.4 µM. actives 48% (n = 1,200). AID 652036
# ABHD4 confirm: confirmation of mouse ABHD4 inhibitors | shares compounds with mABHD4 FP | purified mABHD4, FP-Rh probe fluorescence polarization | AID 720658 | inhibition, % at 8.92 µM | actives 55% (n = 1,800);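 active = mean inhibition across replicates above the hit cutoff set in the primary screen, cut at about 30% in these data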;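 note: 0% = wild-type ABHD4 with DMSO and 100% = catalytically dead S159A mutant with DMSO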
# SIAE confirm: confirmation of human SIAE inhibitors | AID 1117263 | actives 13% (n = 2,300) | inhibition, % at 9.66 µM | shares compounds with SIAE primary | SIAE FP-Rh activity-based probe, fluorescence polarization;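 active = mean inhibition of the replicates above the hit cutoff set in the primary screen, cut at about 17% in these data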;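 note: 0% = SIAE with DMSO and probe and 100% = probe without SIAE; inhibitors lower polarization as more probe stays unbound to SIAE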
# The depositor's hits bear a star; / = no result shown. Cut-off read from the data, not from the text of the source, unless noted: active = inhibition above about 19%; inactive = the rest.
SMILES,SIAE primary,PRMT1 inh,PAD4 inh,TCR CD3 inh,mABHD4 FP,HTRA1 inhibitor,HTRA1 conf,SIAE confirm,others
CC(C)NC(=O)C1CCN(c2cncnc2)CC1,2.7,-4.8,/,/,0.6,/,/,/,
CC(=O)NC(c1ccc2ccccc2c1)c1ccc2cccnc2c1O (stereo not given),27.3*,-0.4,-3.4,-0.2,21.6,51.7*,67.7*,26.6*,
Clc1ccc(CN2CCN(N=Cc3ccncc3)CC2)cc1,3.4,-2.9,/,/,1.1,/,/,/,
CCCCCNC(=O)[C@@H]1CSC2c3ccccc3C(=O)N21 (stereo not given in full),-5.0,3.8,-5.7,-8.4,-17.0,7.4,/,/,
CCC(C#Cc1ccccc1)N(C)C(N)=NC(=O)/C=C/c1ccccc1 (stereo not given),3.7,-7.0,/,/,-1.2,/,/,/,
CC(C)c1ccc(NC(=O)Cc2cn(C)c3ccccc23)cc1,2.7,-1.8,-0.8,4.1,-3.9,-17.2,/,/,
CCCC1CCC2(CC1)CCC2OC(=S)NCc1cccc(F)c1 (stereo not given),-4.8,-0.1,/,/,-21.3,/,/,/,
Nc1cc(N)cc(-c2nc3ccccc3[nH]2)c1,31.2*,0.1,-8.6,-7.6,12.2,46.8*,20.9,5.3,
CC(C)C(=O)NC(c1cccc([N+](=O)[O-])c1)c1ccc2cccnc2c1O (stereo not given),22.5*,-6.5,-0.1,0.1,10.7,44.1*,46.1*,10.5,
Clc1ccc(C2Nc3cccc4cccc(c34)N2)c(Cl)c1,20.3*,16.1,/,-2.9,30.2*,54.4*,24.2,6.1,ABHD4 confirm=32.5*
CC(=O)C1=C(C)N(Cc2ccc(F)cc2)C(=S)NC1c1ccc(Cl)cc1 (stereo not given),-4.3,-0.4,/,7.3,-5.2,/,/,/,
Oc1ccc2ccccc2c1/C=C/c1ccc2c(Br)cc(Br)c(O)c2n1,22.6*,-5.4,/,-8.9,33.8*,66.3*,68.6*,15.9,ABHD4 confirm=21.5
O=C(Nc1ccc(F)cc1Cl)C1CCCN1S(=O)(=O)c1cccc2cccnc12 (stereo not given),1.1,-3.3,/,/,-1.4,/,/,/,
O=C(N/N=C/c1c(O)ccc2ccccc12)c1ccc(CO)nc1,34.7*,0.8,2.4,33.9*,23.1,48.4*,46.0*,11.8,BSA TAMRA ctr=-15.6;TCR-CD3 conf=25.0*
CC(=O)NC(c1ccc(Cl)cc1Cl)c1ccc2cccnc2c1O (stereo not given),19.6*,-2.5,/,-10.1,16.2,72.9*,67.0*,15.7,
Cc1ccc(NC(=O)[C@@H](Cc2ccccc2)NC(=O)[C@H]2O[C@@H](n3ccc(=O)[nH]c3=O)[C@H](O)[C@@H]2O)cc1C,0.0,-6.1,/,3.3,-5.8,/,/,/,
COc1ccc2c(c1)oc(=O)c1cc(OC)ccc12,-1.5,7.3,-8.2,4.3,4.8,-14.9,/,/,
COC(=O)[C@]12C[C@H](CC(=O)N3CCN(C(=O)C4CC4)CC3)C(=O)N(CCc3ccc(OC)c(OC)c3)C1=C[C@H](C1CCCC1)O[C@@H]2C,2.5,0.6,/,/,-0.2,/,/,/,
CCOC(=O)[C@@H]1CSCCS(=O)(=O)N1C(=O)[C@H](CC(C)C)NC(=O)OC(C)(C)C,8.7,4.0,/,0.8,4.8,/,/,/,
O=C(CC1CCCC1)N[C@H](C(=O)N1CCC[C@H]1C(=O)NC1CCCC1)c1ccccc1,-2.3,0.4,/,3.3,-8.9,/,/,/,
CCCCC(=O)NC(c1ccc(N(CC)CC)cc1)c1ccc2cccnc2c1O (stereo not given),17.7*,4.2,-6.6,-7.8,14.3,59.8*,66.4*,14.6,
Cc1ccc(/C=C2\Oc3cc(OC(=O)N4CCOCC4)ccc3C2=O)cc1,-0.1,-0.7,1.1,-4.8,11.7,1.3,/,/,

# Compound activity: PubChem, The Scripps Research Institute Molecular Screening Center
